Data reported in ChEMBL document CHEMBL4808167, “Design, Synthesis, and Evaluation of Small Molecule Gαq/11 Protein Inhibitors for the Treatment of Uveal Melanoma” (J Med Chem, 2021).
The source made the active and inactive calls. The calls are words filed in the database; no cut-off is given here.

Assays:
[1] = Induction of apoptosis in human MP41 cells assessed as necrotic cells at 30 uM after 48 hrs by Annexin-V-FITC/propidium iodide staining based flow cytometry (reference value: 0.11%); format: functional
[2] = Cmax in ICR mouse at 10 mg/kg, iv measured upto 24 hrs by LC-MS/MS analysis; format: ADME, organism-based; parameters: route intravenous, dose 10 mg/kg, time <=24; conditions: in vivo
How it was run: (§1)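 Single dose in male ICR mice, 10 mg/kg iv or 30 mg/kg po, dissolved in 5% DMSO/95% saline. Blood drawn by catheter at 0, 5, 15, 30 min and 1, 2, 4, 6, 8, 24 h. Plasma spun 6800g 6 min at 2−8 °C, stored −80 °C, quantified by LC−MS/MS. Noncompartmental parameters, mean ± SD, n = 6.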

[3] = Induction of apoptosis in human MP41 cells assessed as early apoptotic cells at 30 uM after 48 hrs by Annexin-V-FITC/propidium iodide staining based flow cytometry (reference value: 2.96%); format: functional
[4] = target: T1, GNAQ/GNA11 (Homo sapiens) (UniProt P50148+P29992); assay: Inhibition of Galphaq/11 in human MP41 cells xenografted mouse tumor tissue assessed as inhibition of ERK phosphorylation at 10 to 30 mg/kg, ip administered for 21 consecutive days by Western blot analysis; format: organism-based; conditions: dose 10-30 mg/kg, time 21.0 day
How it was run: (§2)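 MP41 xenograft tumours from mice given 10 or 30 mg/kg/day ip for 21 consecutive days were analysed by Western blot. Probed for p-YAP, YAP, p-ERK and ERK, with GAPDH as loading control. Representative of triplicate experiments.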

[5] = target: T1, GNAQ/GNA11 (Homo sapiens); assay: Inhibition of Galphaq/11 in human MP41 cells assessed as induction of YAP phosphorylation at 15 to 30 uM after 48 hrs by Western blot analysis; format: cell-based; conditions: dose 15-30 µM
How it was run: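 92.1 and MP41 cells plated overnight, then exposed to compound 48 h. Lysed in ice-cold buffer and protein quantified by BCA. Resolved on 8−12% SDS−PAGE and transferred to PVDF. Probed for p-YAP Ser127, total YAP, p-ERK1/2 Thr202/Tyr204 and total ERK1/2, with GAPDH as loading control. ECL detection, triplicate.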

[6] = Induction of apoptosis in human MP41 cells assessed as late apoptotic cells at 30 uM after 48 hrs by Annexin-V-FITC/propidium iodide staining based flow cytometry (reference value: 3.28%); format: functional
GNAQ/GNA11 [7] = target: T2, GNAQ/GNA11 (Homo sapiens, UniProt P50148+P29992); assay: Binding affinity to Galphaq/11 (unknown origin) expressed in HEK293 cells cotransfected with AT1R/Galphaq-RLuc8/ Ggamma2-venus/Gbeta1 assessed as inhibition of Ang-II induced-BRET signal preincubated for 1 hr followed by Ang-II addition by BRET assay; format: cell-based
T2 sequence (P50148 whole entry): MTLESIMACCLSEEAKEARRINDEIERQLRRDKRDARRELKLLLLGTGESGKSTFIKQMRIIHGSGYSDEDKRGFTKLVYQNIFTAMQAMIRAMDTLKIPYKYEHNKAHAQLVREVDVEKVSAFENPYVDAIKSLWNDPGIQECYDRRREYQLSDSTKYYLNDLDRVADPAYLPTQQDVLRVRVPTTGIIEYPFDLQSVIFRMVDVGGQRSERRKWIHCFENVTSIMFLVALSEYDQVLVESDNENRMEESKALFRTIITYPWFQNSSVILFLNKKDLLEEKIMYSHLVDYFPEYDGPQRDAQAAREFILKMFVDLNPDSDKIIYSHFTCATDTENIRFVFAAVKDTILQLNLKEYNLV
T2 sequence (P29992 whole entry): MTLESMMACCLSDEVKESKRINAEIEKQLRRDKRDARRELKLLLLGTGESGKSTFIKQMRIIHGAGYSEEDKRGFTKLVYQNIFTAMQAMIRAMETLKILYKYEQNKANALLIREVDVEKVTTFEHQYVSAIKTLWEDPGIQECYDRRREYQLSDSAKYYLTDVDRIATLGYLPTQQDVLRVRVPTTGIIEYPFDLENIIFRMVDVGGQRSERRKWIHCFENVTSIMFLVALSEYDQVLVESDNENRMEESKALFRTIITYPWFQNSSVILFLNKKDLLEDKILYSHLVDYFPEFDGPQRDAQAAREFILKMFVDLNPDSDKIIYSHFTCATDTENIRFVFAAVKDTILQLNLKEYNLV
How it was run: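 HEK293 cells transiently transfected with AT₁R, Gαq-RLuc8, Gγ2-Venus and untagged Gβ1. Replated 24 h later, washed with HBS, starved 10 min, then pretreated with compound for 1 h at 37 °C. AngII added, followed by coelenterazine. BRET ratio taken as Venus emission (520−570 nm) over RLuc8 emission (370−480 nm). Mean ± SD, n = 3.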

[8] = target: T1, GNAQ/GNA11 (Homo sapiens); assay: Inhibition of Galphaq/11 (unknown origin) expressed in HEK293 cells cotransfected with AT1R assessed as inhibition of Ang-II induced calcium release at 100 uM preincubated for 30 mins followed by Ang-II addition by Fluo-4AM dye based fluorescence assay; format: cell-based
How it was run: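 HEK293 cells transfected with AT₁R, washed in HBSS with 0.1% BSA and loaded with Fluo-4 AM for 1 h at 37 °C. Washed, then pretreated with compound at 100 μM for 30 min. AngII at varying concentrations added 20 s into the fluorescence recording. Mean ± SD, n = 3.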

[9] = Toxicity in nude BALB/c mouse xenografted with human MP41 cells assessed as effect on body weight at 10 to 30 mg/kg, ip administered once daily for 21 days and measured every 3 days; format: organism-based; conditions: in vivo, 504 h, dose 10-30 mg/kg, time 21 day
How it was run: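 Nude BALB/c mice bearing serially passaged MP41 tumour slices (tertiary recipients, n = 8/group, randomized) dosed ip daily for 21 days at 10 or 30 mg/kg/d or vehicle. Body weight monitored every 3 days. Tissues collected at sacrifice, fixed in 4% paraformaldehyde 24 h, paraffin-embedded, H&E stained, viewed at ×100.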

GNAQ/GNA11 [10] = target: T2, GNAQ/GNA11; assay: Inhibition of Galphaq/11 (unknown origin) expressed in CHO cells coexpressing M1 receptor assessed as reduction in carbachol-induced IP1 accumulation preincubated for 1 hr followed by carbachol stimulation and measured after 1 hr by HTRF assay; format: cell-based
[11] = AUC(0 to t) in ICR mouse at 10 mg/kg, iv measured upto 24 hrs by LC-MS/MS analysis; format: ADME, organism-based; parameters: route intravenous, dose 10 mg/kg, time <=24; conditions: in vivo; how it was run: as §1
MP41 [12] = assay: Inhibition of cell migration in human MP41 cells at 30 uM incubated for 48 hrs by Transwell migration assay; format: functional, cell-based
How it was run: (§3)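 Transwell migration: 92.1 and MP41 cells (RPMI-1640, 10% FBS) seeded 1 × 10⁴/well in upper chamber in serum-free medium, 20% FBS medium below; overnight at 37 °C, then compound for 48 h. Non-migrated cells swabbed off; lower cells crystal violet-stained 30 min, counted by light microscopy. Mean SD of three independent experiments.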

MP41 [13] = assay: Inhibition of cell migration in human MP41 cells at 15 uM incubated for 48 hrs by transwell migration assay; format: functional, cell-based; how it was run: as §3
[14] = target: T1, GNAQ/GNA11 (Homo sapiens); assay: Inhibition of Galphaq/11 in human MP41 cells xenografted mouse tumor tissue assessed as induction of YAP phosphorylation at 10 to 30 mg/kg, ip administered for 21 consecutive days by Western blot analysis; format: organism-based; conditions: dose 10-30 mg/kg, time 21.0 day; how it was run: as §2

Cmax [2]: 2610 ng/mL | inhibition [4]: Active | inhibition [5]: Active | IC50 (GNAQ/GNA11 [7]): 55.2 µM | Activity [8]: Active | IC50 (GNAQ/GNA11 [10]): 22.6 µM | AUC(0-t) at 24 h [11]: 2140 ng·h/mL | inhibition [14]: Active
Structure (SMILES): CC[C@@H](C)[C@H](N)C(=O)N1CCn2cc(-c3ccccc3)nc2[C@@H]1CC1CCCCC1
Activity [1]: 0.27% | Activity [3]: 17.9% | Activity [6]: 6.16% | Activity [9]: Non-Toxic | inhibition (MP41 [12]): Active | inhibition (MP41 [13]): Active
